High-throughput results as filed in PubChem BioAssay.
HSP90 refold inh: HSP90 refolding inhibition in rabbit reticulocyte lysate; luciferase refolding luminescence, 3 h; inhibition, % at 5.6 µM; 0.91% of 290,000 active;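 active = inhibition above the screen-wide mean plus 3 SD, computed separately per campaign, cut at about 16% in these data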;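 also: inhibitors lower the luminescence because luciferase stays unfolded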
STAT3 act-1: STAT3 signaling activation; U3A cells, IL-6 STAT3-luciferase reporter, luminescence; 100% = signal with IL-6 EC80 alone; activation (% of control), % at 5.6 µM; 0.91% of 190,000 active; AID 871;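 active = activation above the screen-wide mean of compound activation plus 3 SD, cut at about 130% in these data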
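Material: STAT3-luciferase reporter U3A cells; Probe or stimulus: IL-6 (33 ng/mL); Incubation: compound pre-incubation 1 h before IL-6, then 6 h stimulation at 37 °C; Technique: luminescence from STAT3-driven luciferase reporter; Evaluation: % activation versus median of IL-6-stimulated wells; Controls: IL-6-only high control.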
TRAIL sens C8: sensitizes caspase-8 expressing cells to TRAIL; NB7+C8 cells + TRAIL, ATPlite viability luminescence; inhibition (viability loss, TRAIL sensitization), % at 10 µM; 1% of 360,000 active; AID 624354;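 active = compounds causing at least 50% loss of cell viability in the single-dose screen, relative to plate controls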
PPC-1+TRAIL kill: compounds killing PPC-1 cancer cells with TRAIL present (potentiator screen, no TRAIL-free arm); PPC-1 cells + TRAIL, ATPLite viability luminescence; cell killing (% activity), % at 4 µM or 5 µM; 0.41% of 220,000 active;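 active = cell killing above 50% in the first pass at 4 µM, then a duplicate retest at 5 µM averaging 50% or more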
STAT1 blocker: inhibitors of IFN-gamma induced STAT1 signaling. inhibition, % at 5.5 µM. NIH 3T3 STAT1-luciferase reporter, luminescence. 0.35% of 200,000 active;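 active = inhibition above a set limit, the mean inhibition across all tested compounds plus 3 SD, cut at about 34% in these data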
STAT3 blocker: reduces IL-6 driven STAT3 reporter signal; U3A cells, IL-6 STAT3-luciferase reporter, luminescence; host cell line lacks STAT1; inhibition, % at 5.5 µM; 0.89% of 190,000 active; AID 862;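 active = inhibition above the mean inhibition across all screened compounds plus 3 SD, cut at about 44% in these data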
STAT3 act-2: STAT3 activation, confirmation assay | 64% of 1,200 active | U3A STAT3-luciferase reporter, IL-6 potentiation, luminescence; U3A cells lack STAT1; 100 means same as IL-6 alone | shares compounds with STAT3 act-1 | potentiation (% of control), % at 5.7 µM;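 active = percent activation of the STAT3 luciferase reporter above a set limit taken from the earlier primary screen, cut at about 130% in these data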
NFkB act STAT3ct: activates NF-kappaB, counter-screen to STAT3 activators; activation (% of control), % at 5.7 µM; shares compounds with STAT3 act-1; human cells, NF-kappaB reporter activation; 11% of 1,200 active; in the data active = activation above about 120%;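 also: reporter induced by TNF-alpha stimulation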
STAT1 act STAT3c: activates STAT1, counter-screen to STAT3 activators; shares compounds with STAT3 act-1; NIH 3T3 STAT1-luciferase reporter, IFN-gamma, luminescence; activation (% of control), % at 5.7 µM; 13% of 1,200 active; AID 1318;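 active = activation above the solvent-only control well mean plus 3 SD, set per screening run, cut at about 120% in these data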
Each line names hits and unclear results; the compound was inactive in the other large screens (follow-up assays come after a bar, where shown). Sampled rows, rich in hits. Any-hit rate of the full collection: about 2.3%.

COc1ccccc1-c1nnc2n1N=C(c1ccc(O)c(O)c1)CS2	STAT3 act-1 136.1 | STAT3 act-2 inactive | NFkB act STAT3ct 160.2 | STAT1 act STAT3c 125.2
COc1cc2c(cc1OC)CN(CC(=O)Nc1ccccc1C#N)CC2	STAT3 act-1 159 | STAT3 act-2 138 | NFkB act STAT3ct inactive | STAT1 act STAT3c inactive
Cn1c(O)c(N=Nc2nc(-c3ccccc3)cs2)c2ccccc21	STAT3 act-1 147 | STAT3 act-2 159 | NFkB act STAT3ct inactive | STAT1 act STAT3c inactive
COc1ccc(C(c2c(NC(=O)c3ccccc3)sc(C)c2C)N2CCN(CCO)CC2)cc1 (centres undefined)	none
c1cncc(-c2noc(-c3cccc4ccccc34)n2)c1	STAT3 act-1 188.5 | STAT3 act-2 176.4 | NFkB act STAT3ct 123.7 | STAT1 act STAT3c 147.9
COc1ccc(CNc2ccc3cn[nH]c3c2)c(OC)c1OC	STAT3 act-1 144.4 | STAT3 act-2 inactive | NFkB act STAT3ct inactive | STAT1 act STAT3c inactive
CCCc1ccc2oc(C(=O)N3CCC[C@H]3CO)c(C)c2c1	none (no result: STAT3 act-1, PPC-1+TRAIL kill, STAT1 blocker, STAT3 blocker)
c1ccc2c(C3=NNC(=NC4CCCCC4)SC3)c[nH]c2c1	none
O=C1CC(c2ccc3c(c2)OCCO3)Oc2ccccc21 (centres undefined)	none (no result: STAT3 act-1, PPC-1+TRAIL kill, STAT1 blocker, STAT3 blocker)
Cc1ccc2cc(C#N)c(N3CCCC3)nc2c1C	STAT3 act-1 140.1 | STAT3 act-2 136.8 | NFkB act STAT3ct inactive | STAT1 act STAT3c 132.5
O=C(O)CC/C(=C\c1cc([N+](=O)[O-])ccc1Cl)c1nc2ccccc2s1	STAT3 act-1 142 | STAT3 act-2 147 | NFkB act STAT3ct inactive | STAT1 act STAT3c inactive
Cc1cc2ncc(-c3ccc(Cl)cc3)cn2n1	none
CCc1ccc(C(=O)COC(=O)c2nn(C)c(=O)c3ccccc23)cc1	none
Cc1cc(N/N=C/c2c[nH]c3ccccc23)c2ccccc2n1	STAT3 act-1 148 | STAT3 act-2 141 | NFkB act STAT3ct inactive | STAT1 act STAT3c inactive
C/C(=N\Nc1nc(-c2cc(C)ccc2C)cs1)c1cc2c(ccc3ccccc32)oc1=O	STAT3 act-1 146.4 | STAT3 act-2 inactive | NFkB act STAT3ct inactive | STAT1 act STAT3c inactive
Fc1ccc(/C=C\c2nccc3c2[nH]c2ccccc23)cc1	STAT3 act-1 137.5 | STAT3 act-2 148.2 | NFkB act STAT3ct inactive | STAT1 act STAT3c inactive
Cc1[nH][nH]c(=O)c1C(c1ccc(O)c(Br)c1)c1c(C)[nH][nH]c1=O	none (no result: STAT3 act-1, PPC-1+TRAIL kill, STAT1 blocker, STAT3 blocker)
Cc1noc(C)c1NC(=O)N(C)C[C@@H]1Oc2ncc(Br)cc2C(=O)N([C@H](C)CO)C[C@@H]1C	none (no result: HSP90 refold inh, STAT3 act-1, PPC-1+TRAIL kill, STAT1 blocker, STAT3 blocker)
COC(=O)c1[nH]c(C)c(/C(O)=C2\C(=O)C(=O)N(CCN3CCOCC3)C2c2cccnc2)c1C (centres undefined)	STAT3 act-1 138 | STAT3 act-2 inactive | NFkB act STAT3ct inactive | STAT1 act STAT3c inactive
O=C(O)c1cc(-c2ccc3c(c2)OCO3)nc2ccccc12	none
Cc1ccc(O)c(C(=O)c2cnn(-c3ccccc3)c2)c1	none
CCN(CC)CCN1C(=O)C(=O)/C(=C(/O)c2c(C)[nH]c(C(=O)OC)c2C)C1c1cccnc1 (centres undefined)	none
Cc1ccc(Cl)cc1N1CCN(C(=O)Cc2c(C(=O)O)[nH]c3ccccc23)CC1	STAT3 act-1 138.1 | STAT3 act-2 inactive | NFkB act STAT3ct inactive | STAT1 act STAT3c inactive
Cn1c(CN2CCN(c3cccc(Cl)c3)CC2)nc2ccccc21	STAT3 act-1 138.6 | STAT3 act-2 inactive | NFkB act STAT3ct inactive | STAT1 act STAT3c inactive
O=c1c2ccccc2nc(SCc2nc3ccccc3s2)n1CCCO	STAT3 act-1 137.1 | STAT3 act-2 151.4 | NFkB act STAT3ct 120.8 | STAT1 act STAT3c 151.2
O=C(c1cc([N+](=O)[O-])cc([N+](=O)[O-])c1)N1CCN(C(=O)c2ccco2)CC1	none (no result: STAT3 act-1, STAT1 blocker, STAT3 blocker)
CCN1CCCC1CNC(=O)CSc1cc(=O)n(CC)c2ccccc12 (centres undefined)	none
CCc1nc(-c2ccccc2)c2ccccn12	none
O=C(COC(=O)c1cc[n+]([O-])cc1)Nc1ccc(Cl)cc1[N+](=O)[O-]	none
NS(=O)(=O)c1ccc(NC(=S)NCc2ccco2)cc1	STAT3 act-1 136.2 | STAT3 act-2 inactive | NFkB act STAT3ct inactive | STAT1 act STAT3c inactive
O=C(Nc1c(Cl)cc(Cl)cc1-c1nc2ccccc2s1)c1ccc(Br)o1	STAT3 act-1 139.1 | STAT3 act-2 inactive | NFkB act STAT3ct inactive | STAT1 act STAT3c inactive
Cn1c(=O)n(C)c2cc(S(=O)(=O)Nc3ccccc3O)ccc21	none
O=C(O)c1cc(-c2c[nH]c3ccccc23)nc2ccc3ccccc3c12	STAT3 act-1 141.9 | STAT3 act-2 163.4 | NFkB act STAT3ct inactive | STAT1 act STAT3c inactive
C=CCn1c(COc2cccc(C)c2)nnc1SCC(=O)c1c(N)n(C)c(=O)n(C)c1=O	none (no result: HSP90 refold inh, STAT3 act-1, PPC-1+TRAIL kill, STAT1 blocker, STAT3 blocker)
CCOC(=O)c1[nH]c2ccccc2c1NC(=S)Nc1cccc(C)c1	STAT3 act-1 163 | STAT3 act-2 155 | NFkB act STAT3ct inactive | STAT1 act STAT3c inactive
CCOC(=O)c1[nH]c2ccccc2c1NC(=O)CC	STAT3 act-1 193.8 | STAT3 act-2 148.0 | NFkB act STAT3ct inactive | STAT1 act STAT3c inactive
CN(c1ccc(C(=O)Nc2ccccc2Sc2ccccc2)cc1)S(C)(=O)=O	none
Cc1cc2nc(-c3ccc[nH]c3=O)n(Cc3ccc(F)cc3)c2cc1C	none (no result: STAT3 act-1, PPC-1+TRAIL kill, STAT1 blocker, STAT3 blocker)
Cc1cc(C)n(-c2nc(-c3ccccc3)cs2)n1	STAT3 act-1 136.7 | STAT3 act-2 inactive | NFkB act STAT3ct 121.4 | STAT1 act STAT3c 121.5
CCOC(=O)c1[nH]c2ccccc2c1NC(=S)Nc1ccccc1	STAT3 act-1 157 | STAT3 act-2 163 | NFkB act STAT3ct inactive | STAT1 act STAT3c inactive
CC(=O)Nc1cccc(NC(=O)c2ccc3c(c2)CCN3S(=O)(=O)c2ccccc2)c1	none (no result: STAT3 act-1, PPC-1+TRAIL kill, STAT1 blocker, STAT3 blocker)
Cn1nnnc1SCc1cccc2ccccc12	none
CCCc1cc(=O)[nH]c(SCC(=O)c2c[nH]c3ccccc23)n1	STAT3 act-1 143.0 | STAT3 act-2 inactive | NFkB act STAT3ct inactive | STAT1 act STAT3c inactive
O=C(NC1CC1)c1cccc(Oc2ccccc2)c1	none (no result: STAT3 act-1, PPC-1+TRAIL kill, STAT1 blocker, STAT3 blocker)
COc1cc(S(=O)(=O)NCC2(N3CCCCC3)CCCCC2)ccc1NC(C)=O	none (no result: HSP90 refold inh, STAT3 act-1, PPC-1+TRAIL kill, STAT1 blocker, STAT3 blocker)
CC(=O)NC(CCS(C)(=O)=O)C(=O)N1CCc2ccccc21 (centres undefined)	STAT3 act-1 137.5 | STAT3 act-2 inactive | NFkB act STAT3ct inactive | STAT1 act STAT3c inactive
NC(=O)c1ccc(NC(=S)NCc2ccco2)cc1	none
COc1ccccc1NC(=O)C1=C(C)NC(=O)NC1c1ccccc1[N+](=O)[O-] (centres undefined)	STAT3 act-1 144 | STAT3 act-2 138 | NFkB act STAT3ct inactive | STAT1 act STAT3c inactive
